According to ChEMBL document CHEMBL4229377, “Design, synthesis and bioevaluation of 1,2,3,9-tetrahydropyrrolo[2,1-b]quinazoline-1-carboxylic acid derivatives as potent neuroprotective agents” (Eur J Med Chem, 2018):

Legend:
SH-SY5Y [1] = experiment: Neuroprotective activity against NMDA-induced cell damage in human SH-SY5Y cells assessed as cell viability at 100 uM preincubated for 6 hrs followed by NMDA addition and measured after 30 mins by MTT assay (reference value: 58.7 +/- 2.3%)
SH-SY5Y [2] = experiment: Neuroprotective activity against NMDA-induced cell damage in human SH-SY5Y cells assessed as cell viability at 10 uM preincubated for 6 hrs followed by NMDA addition and measured after 30 mins by MTT assay (reference value: 58.7 +/- 2.3%); assay type: functional; conditions: read-out: Activity
SH-SY5Y [3] = experiment: Neuroprotective activity against NMDA-induced cell damage in human SH-SY5Y cells assessed as cell viability at 1 uM preincubated for 6 hrs followed by NMDA addition and measured after 30 mins by MTT assay (reference value: 58.7 +/- 2.3%); assay type: functional; conditions: read-out: Activity
SH-SY5Y [4] = experiment: Neuroprotective activity against NMDA-induced cell damage in human SH-SY5Y cells assessed as cell viability at 0.1 uM preincubated for 6 hrs followed by NMDA addition and measured after 30 mins by MTT assay (reference value: 58.7 +/- 2.3%); assay type: functional; conditions: read-out: Activity
[5] = Clearance in human liver microsomes at 10 uM preincubated for 10 mins followed by NADPH addition and measured up to 60 mins; assay type: ADME, microsome; conditions: read-out: CLH
Method in brief: (§1)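 Human liver microsomes were incubated for 60 min with an NADPH regenerating system to derive T1/2 and CL (µL/min/mg). A no-cofactor sample, with buffer replacing NADPH, was run alongside over 60 min to give % parent remaining.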

[6] = Half life in human liver microsomes at 10 uM preincubated for 10 mins followed by NADPH addition and measured up to 60 mins; assay type: ADME, microsome
Method in brief: as §1

[7] = Metabolic stability in human liver microsomes assessed as parent compound remaining at 10 uM after 60 mins in absence of NADPH; assay type: ADME, microsome; conditions: read-out: Stability
Method in brief: as §1

| SMILES | Activity (SH-SY5Y [1]) [%] | viability at 10 µM (SH-SY5Y [2]) [%] | viability at 1 µM (SH-SY5Y [3]) [%] | viability at 0.1 µM (SH-SY5Y [4]) [%] | microsomal CLint at 10 µM [5] [µL/min/mg] | half-life at 10 µM [6] [min] | remaining at 1 h, 10 µM [7] [%] |
| --- | --- | --- | --- | --- | --- | --- | --- |
| O=C(NCCc1ccc(O)cc1)[C@@H]1CCC2=Nc3ccccc3CN21 | 67.8 | 81.4 | 78.1 | 67.7 | – | – | – |
| O=C(NCc1ccccc1)[C@@H]1CCC2=Nc3ccccc3CN21 | 64.4 | 70.5 | 71.6 | 68.4 | – | – | – |
| O=C(Nc1ccc(O)cc1)[C@@H]1CCC2=Nc3ccc(Br)cc3CN21 | 68.4 | 68 | 66.2 | 62.9 | – | – | – |
| COc1ccc(CCNC(=O)[C@@H]2CCC3=Nc4ccccc4CN32)cc1 | 60 | 75.1 | 81 | 73 | – | – | – |
| O=C(NCCCc1ccccc1)[C@H]1CCC2=Nc3ccc(Br)cc3CN21 | 44.1 | 65.4 | 72.1 | 58.1 | – | – | – |
| O=C(NCc1ccc(O)cc1)[C@H]1CCC2=Nc3ccc(Br)cc3CN21 | 56.9 | 67.4 | 78 | 75 | – | – | – |
| O=C(NCCc1ccc(O)cc1)[C@H]1CCC2=Nc3ccccc3CN21 | 68 | 70.5 | 80.7 | 65.2 | – | – | – |
| COc1ccc(CNC(=O)[C@H]2CCC3=Nc4ccccc4CN32)cc1 | 58.4 | 76.2 | 70.7 | 66.6 | – | – | – |
| COc1ccc(NC(=O)[C@@H]2CCC3=Nc4ccccc4CN32)cc1 | 48.4 | 66.4 | 72.7 | 64.7 | – | – | – |
| O=C(NCCc1ccccc1)[C@@H]1CCC2=Nc3ccccc3CN21 | 57.5 | 80 | 77.6 | 73.7 | – | – | – |
| O=C(NCc1ccc(F)cc1)[C@@H]1CCC2=Nc3ccccc3CN21 | 63.2 | 78.9 | 72.6 | 67.1 | – | – | – |
| O=C(N[C@H](CO)Cc1ccccc1)[C@@H]1CCC2=Nc3ccccc3CN21 | 72.4 | 79.6 | 82.6 | 67.1 | – | – | – |
| Cc1ccc(CNC(=O)[C@@H]2CCC3=Nc4ccccc4CN32)cc1 | 54.5 | 72.5 | 73.4 | 66.2 | – | – | – |
| O=C(OCc1ccccc1)[C@@H]1CCC2=Nc3ccccc3CN21 | 57.4 | 66.1 | 65.5 | 61 | – | – | – |
| O=C(NCCc1ccc(O)cc1)[C@H]1CCC2=Nc3ccc(Br)cc3CN21 | 81.5 | 78.2 | 74.5 | 67.8 | – | – | – |
| COc1ccc(COC(=O)[C@@H]2CCC3=Nc4ccccc4CN32)cc1 | 63.6 | 65.3 | 64.1 | 61.4 | 1180 | 1.2 | 3.2 |
| O=C(NCCc1c[nH]c2ccccc12)[C@@H]1CCC2=Nc3ccccc3CN21 | 78.2 | 80.9 | 72 | 66.2 | – | – | – |
| COc1ccc(CNC(=O)[C@@H]2CCC3=Nc4ccccc4CN32)cc1 | 64.4 | 74.1 | 71.8 | 68.1 | – | – | – |

| SMILES | Activity (SH-SY5Y [1]) [%] | viability at 10 µM (SH-SY5Y [2]) [%] | viability at 1 µM (SH-SY5Y [3]) [%] | viability at 0.1 µM (SH-SY5Y [4]) [%] | microsomal CLint at 10 µM [5] [µL/min/mg] | half-life at 10 µM [6] [min] | remaining at 1 h, 10 µM [7] [%] |
| --- | --- | --- | --- | --- | --- | --- | --- |
| N=C(NCc1ccc(O)cc1)[C@@H]1CCC2=Nc3ccccc3CN21 | 64.3 | 70.2 | 69.2 | 61.6 | – | – | – |
| O=C(Nc1ccccc1)[C@@H]1CCC2=Nc3ccccc3CN21 | 54.6 | 60.4 | 71.4 | 68.7 | – | – | – |
| O=C(NCCCc1ccccc1)[C@@H]1CCC2=Nc3ccc(Br)cc3CN21 | 42.2 | 66.1 | 76.6 | 69.1 | – | – | – |
| N=C(NCc1ccccc1)[C@@H]1CCC2=Nc3ccccc3CN21 | 66.4 | 68.8 | 68.6 | 61.6 | – | – | – |
| O=C(Nc1ccc(O)cc1)[C@H]1CCC2=Nc3ccccc3CN21 | 73.3 | 69.6 | 67.2 | 65.6 | – | – | – |
| O=C(NCc1ccc(O)cc1)[C@@H]1CCC2=Nc3ccc(Br)cc3CN21 | 60 | 76 | 73.5 | 69 | – | – | – |
| O=C(Nc1ccc(O)cc1)[C@H]1CCC2=Nc3ccc(Br)cc3CN21 | 66 | 68.3 | 71.3 | 61.7 | – | – | – |
| O=C(NCCCc1ccccc1)[C@H]1CCC2=Nc3ccccc3CN21 | 42 | 70.2 | 71.6 | 62.2 | – | – | – |
| O=C(NCc1ccc(F)cc1)[C@@H]1CCC2=Nc3ccc(Br)cc3CN21 | 60.1 | 70.4 | 70.4 | 64.8 | – | – | – |
| O=C(NCc1ccc(O)cc1)[C@H]1CCC2=Nc3ccccc3CN21 | 60.9 | 64.2 | 68 | 65.2 | – | – | – |
| O=C(NCCCc1ccccc1)[C@@H]1CCC2=Nc3ccccc3CN21 | 30.3 | 63.4 | 71.2 | 67.2 | – | – | – |
| O=C(NCCc1ccc(F)cc1)[C@@H]1CCC2=Nc3ccccc3CN21 | 33.5 | 68.1 | 75.4 | 71.4 | – | – | – |
| O=C(NCc1ccc(O)cc1)[C@@H]1CCC2=Nc3ccccc3CN21 | 70.3 | 73.8 | 72 | 67.6 | – | – | – |
| O=C(NCc1ccc(F)cc1)[C@H]1CCC2=Nc3ccccc3CN21 | 63.9 | 72.9 | 74.7 | 71.1 | – | – | – |
| COc1ccc(CNC(=O)[C@@H]2CCC3=Nc4ccc(Br)cc4CN32)cc1 | 55.3 | 74.3 | 68.8 | 60.4 | – | – | – |
| COc1ccc(CNC(=N)[C@@H]2CCC3=Nc4ccccc4CN32)cc1 | 56.9 | 66.1 | 65.8 | 64.8 | – | – | – |
| C[C@@H]([C@@H](O)c1ccc(O)cc1)N1CCC(Cc2ccccc2)CC1 [(S)-IFENPRODIL] | 65.1 | 79.5 | 72.7 | 71 | 109 | 12.8 | 87.3 |
| O=C(Nc1ccc(O)cc1)[C@@H]1CCC2=Nc3ccccc3CN21 | 70.9 | 70.1 | 68.3 | 67.7 | – | – | – |
